For 22 molecules, Activity results are on record in ChEMBL document CHEMBL1158160, “Diarylheptanoids, new phytoestrogens from the rhizomes of Curcuma comosa: Isolation, chemical modification and estrogenic activity evaluation” (2008).

For test [1], the system named is HeLa. The test can be described thus: Estrogenic activity in human HeLa cells assessed as Bcl-xL gene transcriptional activity at 10 nM after 24 hrs by RT-PCR relative to 17-beta-estradiol. Type of test: functional. The method, boiled down:
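HeLa cells grown in DMEM with 5% FBS (37 °C, 5% CO2, 24 h), then moved to phenol red-free DMEM with 5% charcoal-stripped FBS for 24 h. Exposed to 10^-8 M compound (final) for 24 h. Controls: 10^-8 M 17β-estradiol, 0.01% DMSO. Total RNA extracted, reverse transcribed. Bcl-xL PCR: 28 cycles (94 °C 30 s, 60 °C 30 s, 72 °C 30 s), same profile as HPRT.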

Test [2] has as its system HeLa. Put plainly: Estrogenic activity in human HeLa cells assessed as ERbeta gene transcriptional activity at 10 nM after 24 hrs by RT-PCR relative to 17-beta-estradiol. The class given is functional. The method, boiled down: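 Steroid-depleted HeLa cells (24 h in phenol red-free DMEM, 5% charcoal-stripped FBS) treated 24 h with compound at 10^-8 M final. 17β-Estradiol at 10^-8 M was the positive control and 0.01% DMSO the negative. RNA isolated and converted to cDNA. ERβ PCR: 32 cycles (94 °C 30 s, 56 °C 30 s, 72 °C 30 s), final extension 7 min.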

Take `CC(=O)Oc1ccc(CCC(=O)/C=C/C=C/c2ccccc2)cc1`: the figures for the Activity in test [1] and in test [2] were 49.82% and 68.45%, respectively.

Consider `O=C(CC/C=C/c1ccccc1)CCc1ccc(O)cc1`, for which the Activity in test [1] came out at 78.51%; in test [2] it was 90.56%.

With `O[C@@H](/C=C/C=C/c1ccccc1)CCc1ccccc1`, the values for the Activity in test [1] and in test [2] were 62.51% and 75.42%, respectively.

As to `O=C(CC/C=C/c1ccccc1)CCc1ccccc1`, the Activity is 74.3% in test [1] and 85.45% in test [2].

On to `O=c1c(-c2ccc(O)cc2)coc2cc(O)cc(O)c12` [GENISTEIN], for which the results for the Activity in test [1] and in test [2] were 72.85% and 75.51%, respectively.

For `O=C(/C=C/C=C/c1ccccc1)CCc1ccc(O)cc1`, the Activity in test [1] came out at 74.54%; in test [2], 87.75%.

`COc1ccc(CCC(=O)/C=C/C=C/c2ccccc2)cc1`: the Activity was found to be 76.77% in test [1] and 72% in test [2].

As to `O[C@@H](CC/C=C/c1ccccc1)CCc1ccccc1`, the Activity in test [1] worked out at 52.85%; in test [2], 42.48%.

As for `C(=C\C=C\c1ccccc1)/C=C/Cc1ccccc1`, the Activity in test [1] was 77.5%; in test [2], 76.46%.

For the molecule `O=C(/C=C/CCc1ccccc1)CCc1ccc(O)cc1`, the Activity in test [1] was determined as 47.08%; in test [2], 50.86%.

In the case of `CC(=O)O[C@@H](CCCCc1ccccc1)CCc1ccccc1`, the Activity was determined as 55% in test [1] and 58.97% in test [2].

For `Oc1ccc(CC[C@@H](O)CC/C=C/c2ccccc2)cc1`, the Activity in test [1] was 57.73%; in test [2], 52.5%.

Turning to `CO[C@@H](CC/C=C/c1ccccc1)CCc1ccccc1`, the values for the Activity in test [1] and in test [2] were 72.5% and 74.97%, respectively.

Consider `CC(=O)Oc1ccc(CCC(=O)CC/C=C/c2ccccc2)cc1`, for which the Activity is 75.3% in test [1] and 84% in test [2].

`O=C(/C=C/c1ccc(O)cc1)CCCCc1ccccc1`: the values for the Activity in test [1] and in test [2] were 74.41% and 70.33%, respectively.

As to `Oc1ccc(CC[C@@H](O)CC/C=C/c2ccccc2)cc1O`, the results for the Activity in test [1] and in test [2] were 45.98% and 51.5%, respectively.

In the case of `CC(=O)O[C@@H](/C=C/C=C/c1ccccc1)CCc1ccccc1`, the Activity in test [1] is 47.96%; in test [2] it was 58.36%.

Take `CC(=O)O[C@@H](CC/C=C/c1ccccc1)CCc1ccccc1`: the values for the Activity in test [1] and in test [2] were 71.06% and 75.5%, respectively.

Take `O=C(/C=C/C=C/c1ccccc1)CCc1ccccc1`: the Activity was 43.97% in test [1] and 33.72% in test [2].

On to `COc1ccc(CCC(=O)CC/C=C/c2ccccc2)cc1`, for which the Activity in test [1] amounted to 71.4%; in test [2] it was 58.51%.

Turning to `O[C@@H](CCCCc1ccccc1)CCc1ccccc1`, the values for the Activity in test [1] and in test [2] were 40% and 37.03%, respectively.

Turning to `O=C(CCCCc1ccccc1)CCc1ccccc1`, the results for the Activity in test [1] and in test [2] were 42.18% and 57.5%, respectively.
